Measured values from PubChem BioAssay AID720508 (The Scripps Research Institute Molecular Screening Center, 2013).
Hit rate of the full screen: of about 370,000 compounds, about 500 (0.14%) were called active. This excerpt belongs to a sample that is enriched for actives. Unmarked numbers belong to inactive results.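 The calls were made as follows: active = inhibition above the mean of compounds falling within the control limits plus 3 SD of them (cut at about 14% in these data); inactive = the rest.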

target: Fibrinogen beta chain (Homo sapiens) (UniProt P02675); experiment: inhibitors of Tn7 peptide binding to fibrin DD(E), primary screen, biochemical, fluorescence polarization, human fibrin, Tn7 probe (AID 720508); details: FP displacement of FITC-Tn7 peptide from fibrin DD(E); at 8.3 µM; active compounds read high; 0% = median of compound wells per plate;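 also: 0% = plate median of compound wells and 100% = 10 µM Aha-Tn7 peptide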
Sequence (P02675 whole entry, looked up): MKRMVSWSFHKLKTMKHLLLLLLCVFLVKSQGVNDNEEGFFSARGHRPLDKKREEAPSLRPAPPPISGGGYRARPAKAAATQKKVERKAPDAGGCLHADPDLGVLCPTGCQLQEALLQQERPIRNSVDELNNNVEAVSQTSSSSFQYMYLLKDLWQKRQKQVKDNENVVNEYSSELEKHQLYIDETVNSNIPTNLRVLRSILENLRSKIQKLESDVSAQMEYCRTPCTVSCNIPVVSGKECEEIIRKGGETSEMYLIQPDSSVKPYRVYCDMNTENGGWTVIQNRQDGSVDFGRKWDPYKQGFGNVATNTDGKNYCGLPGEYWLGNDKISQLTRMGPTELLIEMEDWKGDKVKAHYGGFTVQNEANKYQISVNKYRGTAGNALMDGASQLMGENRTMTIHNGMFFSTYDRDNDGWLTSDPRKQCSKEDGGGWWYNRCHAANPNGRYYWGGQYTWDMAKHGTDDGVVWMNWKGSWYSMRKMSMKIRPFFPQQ
Procedure, shortened: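 Assay system: Fibrin-DD(E) protein isolated from polymerized human fibrin clots; read-out basis: percent inhibition; medium: Tris/NaCl/CaCl2 buffer, pH 7.8; signal: FP measurement; incubation: 10 min plus 3 h, room temperature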

Compared with `CSC1=NC2(C)CCCCC2C12C=CC(=O)C=C2` (stereo unspecified), `CC1CCCCC12NC(=O)N(CC(=O)OCc1c(F)cccc1Cl)C2=O` (stereo unspecified) is lower in inhibition: 6.72% for the first, 5.49% for the second.

Compared with `CC(OC(=O)CN1C(=O)COc2ccccc21)C(=O)NCc1ccc(F)cc1` (stereo unspecified), `Cc1ccccc1CCNC(=O)C1CCC(=O)N(Cc2ccc(Cl)cc2)C1` (stereo unspecified) is higher in inhibition: -2.52% for the first, 7.94% for the second.

First: CN(Cc1ccccc1)CC(O)COc1ccc(CNCc2cc3ccccc3s2)cc1 (stereo unspecified)
Second: CCc1nn(-c2cc(Oc3cccc4ccccc34)nc(-c3ccccc3)n2)c(N)c1C#N
The inhibition of the first is higher: 5.14% for the first, 4.4% for the second.

First: Cc1cc(C(=O)OC(C)C(=O)NC2CCCCC2C)c(C)o1 (stereo unspecified)
Second: O=C(COC(=O)c1cc([N+](=O)[O-])ccc1NCc1ccccc1)NC1CCCCC1
The inhibition of the first is lower: -2.98% for the first, -0.23% for the second.

Compared with `CCO/N=C(/C)c1c(O)cc(-c2ccccc2)n(-c2ccccc2)c1=O`, `O=C(N=C1SC2CS(=O)(=O)CC2N1Cc1ccccc1)c1ccccc1` (stereo unspecified) is higher in inhibition: 0.3% for the first, 8.78% for the second.

Compared with `COCCCNC(=O)Cc1ccc(-n2c(C)nc3cccnc32)cc1`, `COCCNC(=O)CSc1nc2c(n1-c1ccccc1)CCCC2` is lower in inhibition: 1.6% for the first, -3.74% for the second.

First: O=C(NNS(=O)(=O)c1ccc(F)cc1)c1ccc([N+](=O)[O-])cc1Cl
Second: Cc1ccc(S(=O)(=O)c2c[nH]c3ccc(Cl)cc3c2=O)cc1
The inhibition of the first is higher: 1.43% for the first, -0.42% for the second.

Going from `CCNC(=O)c1cccc(NC(=O)C2CC(=O)N(CCc3ccccc3)C2)c1` (stereo unspecified) to `CC(C)(C)OC(=O)N1CCC(C(=O)Nc2cccc(C(=O)NCCc3ccccc3)c2)CC1`, the inhibition falls from 8.78% to -2.62%.

First: COc1ccc(C(=O)OCC(=O)NCC2CCCO2)cc1[N+](=O)[O-] (stereo unspecified)
Second: CC(C)CNC(=O)COC(=O)/C=C/c1ccccc1[N+](=O)[O-]
The inhibition of the first is lower: 2.02% for the first, 2.51% for the second.

Going from `COCCn1c(N)c(NCc2ccccc2)c(=O)[nH]c1=O` to `CC(C)CC(=O)c1c[nH]c(C(=O)NCc2ccccc2)c1`, the inhibition falls from 8.37% to -1.06%.

Going from `Nc1ccc2nc3c(=O)[nH]c(=S)[nH]c3nc2c1` to `CCN(CC)CCCC(C)n1c2nc(=O)[nH]c(=O)c-2nc2cc(Cl)ccc21` (stereo unspecified), the inhibition falls from 7.86% to -7.28%.

Compared with `CN(C)CCNC(=O)C(C(=O)c1ccccc1)n1ccccc1=O` (stereo unspecified), `CCC(C)[C@H](NC(=O)N1c2ccccc2NC(=O)[C@@H]1C(C)C)C(=O)N[C@@H](Cc1ccccc1)C(=O)O` (stereo partly specified) is lower in inhibition: 8.86% for the first, -4.14% for the second.

Compared with `Cc1ccc(-c2nc(-c3cccnc3)sc2CC(=O)Nc2ccc(C)c(Cl)c2)cc1`, `Cc1ccc(NC(=O)CN(C)C(=O)c2ccc(Cl)c(S(=O)(=O)NCc3ccco3)c2)cc1` is higher in inhibition: -4.07% for the first, -3.83% for the second.

First: CSCCNC(=O)c1ccc2nc(Cc3ccccc3F)oc2c1
Second: O=C(NCc1cccnc1)Nc1ccccc1F
The inhibition of the first is higher: -0.81% for the first, -2.21% for the second.

Compared with `COC(=O)[C@H](C(C)C)N1CCc2nnn(Cc3ccc(C)cc3)c2-c2ccccc2S1(=O)=O`, `COc1ccc(S(=O)(=O)N2CCN(C(C)C(=O)Nc3ccc(C(C)C)cc3)CC2)cc1` (stereo unspecified) is lower in inhibition: 5.12% for the first, 2.11% for the second.

Going from `O=C(COC(=O)c1ccc(O)cc1)Nc1nccs1` to `CC(=O)c1ccc(NC(=O)CCNS(=O)(=O)c2cc(Br)cnc2N)cc1`, the inhibition falls from 6.41% to 1.85%.

First: O=C1C(=O)N(CCCN2CCOCC2)C(c2ccc([N+](=O)[O-])cc2)/C1=C(\O)c1ccc2c(c1)OCCO2 (stereo unspecified)
Second: COc1ccc(C(=O)N(C)Cc2ccc(OC)c(OC)c2OC)cc1S(=O)(=O)N1CCOCC1
The inhibition of the first is higher: -0.14% for the first, -8.78% for the second.

Going from `O=S(=O)(c1cccc(-c2nnc(SC(F)F)n2-c2ccccc2)c1)N1CCCCC1` to `O=C(Cn1cnc2ccccc2c1=O)Nc1cccc(S(=O)(=O)N2CCCCC2)c1`, the inhibition falls from 3.4% to -0.43%.

First: O=C(OCC(=O)N1CCN(C(=O)c2ccco2)CC1)c1ccccc1Cc1ccccc1
Second: C=C(C)C#CC(Cc1ccccc1)N(CC1CC1)/C(N)=N/C(=O)OCc1ccccc1 (stereo unspecified)
The inhibition of the first is lower: -2.57% for the first, 1.85% for the second.

Compared with `Cc1cccc(C)c1Nc1c(-c2ccccc2O)nc2ncccn12`, `Cc1ccccc1-c1csc(C(O)c2cccc(Cl)c2)n1` (stereo unspecified) is lower in inhibition: 2.35% for the first, -0.35% for the second.

First: Cc1cc(Nc2cccc(F)c2)n2ncnc2n1
Second: COc1ccc(-c2csc(C(O)c3cccc(Cl)c3)n2)cn1 (stereo unspecified)
The inhibition of the first is higher: -2.61% for the first, -9.22% for the second.

Compared with `COc1ccc(/C=C2\CCCC3C2=NN(C(=O)c2scnc2C)C3c2ccc(OC)cc2)cc1` (stereo unspecified), `Cc1cccc(NC(=O)c2ccc(S(=O)(=O)N(C)CC3CCCO3)cc2)c1C` (stereo unspecified) is lower in inhibition: 2.65% for the first, -10% for the second.

Compared with `CC(C)=CCCC1(C)C=Cc2c(ccc3c2[nH]c2cc(O)c(C)cc23)O1` (stereo unspecified), `Cc1cc2occ(CC(=O)NNC(=O)c3ccccc3F)c2cc1C` is higher in inhibition: -5.67% for the first, -1.71% for the second.

Going from `CC(C)C[C@H]1CNC(=S)N1C[C@H]1CCCN1C[C@H](Cc1ccc(O)cc1)N1C[C@H](Cc2ccc(O)cc2)N(CC2CCCCC2)C1=S` to `CCc1nc2c(OCCC3CCCCC3)cccn2c1N(C)C(=O)c1ccco1`, the inhibition rises from -3.09% to -2.4%.

Going from `Cc1cc(C)c2nc3nc(C)cc(C)c3c(N)c2c1` to `Nc1nc2n(n1)C(c1ccco1)CC(c1ccc(Cl)c(Cl)c1)N2` (stereo unspecified), the inhibition falls from 3.42% to -5.38%.

Going from `COc1ccc(S(=O)(=O)N2CCOCC2)cc1NC(=O)CSc1nnc(NC2CC2)s1` to `Cc1cc(NC(=O)C(C)SCC(=O)Nc2cccc(S(=O)(=O)N3CCCCCC3)c2)no1` (stereo unspecified), the inhibition rises from -0.34% to 6.6%.

First: CCCC1CCC2(CCCN2CCOC(=O)NCc2ccccc2)CC1 (stereo unspecified)
Second: O=C(NCc1ccccc1)C1CCCN(c2nc3ccsc3c(=O)s2)C1 (stereo unspecified)
The inhibition of the first is higher: 2.73% for the first, -2.86% for the second.

First: COc1ccc(S(=O)(=O)N(C)CC(=O)N2CCCC2)cc1Cl
Second: O=C(COC(=O)CCOc1ccccc1)Nc1cc(S(=O)(=O)N2CCCCC2)ccc1Cl
The inhibition of the first is lower: -5.85% for the first, 3.01% for the second.

Going from `CSCC[C@H](NC(=O)NCc1cccs1)C(=O)O` to `CC(=O)c1cc(-c2ccccc2)n(CCC(=O)NC2CCCCCC2)c1C`, the inhibition falls from 1.72% to -2.95%.

First: NC(=O)c1ccc(N2CCCC2)nc1
Second: O=C(CSc1nncn1-c1cccnc1)N1CCOCC1
The inhibition of the first is higher: 2.52% for the first, -3.73% for the second.

Going from `Cc1c(C(=O)O)nnn1-c1nonc1N` to `Cc1cc(=O)[nH]c2nnnn12`, the inhibition falls from 1.32% to -1.23%.

First: CCC(=O)N1CCN=C1SCc1ccc(F)cc1
Second: CC(=O)Nc1ccc(CN2CCN(Cc3ccc(F)c(F)c3)C(CCO)C2)cc1 (stereo unspecified)
The inhibition of the first is higher: 1.78% for the first, 0.97% for the second.

Compared with `Cc1nnc(SCC(=O)Nc2ncc3c(n2)CC(C)(C)CC3=O)s1`, `C=CCn1c(COc2ccc(F)cc2)nnc1SCC(=O)Nc1cccc(S(N)(=O)=O)c1` is lower in inhibition: 3.19% for the first, 2.08% for the second.

Going from `COc1cc2c(cc1OC)CC1(CCCCC1)N=C2` to `O=C(NCCCN1CCCCC1)C1CCCN(c2ncnc3c2nc2n3CCCCC2)C1` (stereo unspecified), the inhibition falls from 3.18% to -0.83%.

Going from `O=c1o[nH]c(-c2ccccc2)c1N=Nc1c(F)cccc1Cl` to `O=C(Cn1cnc2ccccc2c1=O)NNC(=O)c1ccccc1F`, the inhibition falls from 1.8% to -3.62%.

First: COc1ccc(N=C2C=CC(=O)O2)cc1
Second: CC1(C)CC(=O)C(C2c3ccccc3S(=O)(=O)c3ccccc32)C(=O)C1
The inhibition of the first is lower: -2.28% for the first, 2.44% for the second.

Compared with `CN(CC(=O)Nc1ccc(F)c(F)c1F)C(=O)C1CC(=O)N(C2CCCC2)C1` (stereo unspecified), `O=S1(=O)CC(N2CCN(Cc3ccccc3F)CC2)CN1Cc1cn(Cc2cccc(C(F)(F)F)c2)nn1` (stereo unspecified) is higher in inhibition: 0.71% for the first, 1.27% for the second.

First: COC(=O)CSc1snnc1-c1ccc(Cl)c(Cl)c1
Second: O=C(c1c(Cl)cccc1Cl)N1CCN(c2cccc3[nH]ccc23)CC1
The inhibition of the first is lower: -4.58% for the first, 2.06% for the second.

First: Cc1nn(C(C)(C)C)c(OC(=O)CC(C)C)c1S(=O)(=O)c1ccccc1
Second: C=CCN1CCN(c2ccncc2S(=O)(=O)N2CCN(C)CC2)CC1
The inhibition of the first is lower: 1.04% for the first, 7.05% for the second.

Going from `CO[C@H]1[C@@H]2C=CO[C@@H](O[C@H]3O[C@@H](CO)[C@H](O)[C@@H](O)[C@@H]3O)[C@@H]2[C@@]2(CO)O[C@@H]12` to `S=C(NC1CCCCC1)NN1CCOCC1`, the inhibition rises from -5.28% to 4.52%.

In the case of `Oc1ccc2ccc3cccc[n+]3c2c1`, the inhibition is reported as 62.8% (active).
`O=C(COC(=O)c1ccc([N+](=O)[O-])cc1Cl)NC(=O)c1ccccc1` was tested, and the inhibition was 17.7% (active).
For `O=C(NCc1ccccc1)c1cccc(NC(=O)C2CCCCC2)c1`, the inhibition was 15.5% (active).
For `O=C(/C=C/c1ccccc1[N+](=O)[O-])NCC1CCCO1` (stereo unspecified), the inhibition was 14.7% (active).
With `Cc1cc2nc3c(=O)n(Cc4ccccc4)c(=O)[nH]c3nc2cc1N` the inhibition was 25.7% (active).
In the case of `Cc1cc2nc3c(=O)[nH]c(=O)nc-3n(C[C@H](O)[C@H](O)[C@H](O)CO)c2cc1C`, the inhibition is reported as 24.1% (active).
For `COc1ccc(S(=O)(=O)c2c[nH]c(=S)[nH]c2=O)cc1Cl`, the inhibition was 14.8% (active).
In the case of `COc1cccc2c1C(=O)c1c(O)c3c(c(O)c1C2=O)CC(O)(C(C)=NNC(=O)c1ccc(Cl)c(Cl)c1)CC3OC1CC(N)C(O)C(C)O1` (stereo unspecified), the inhibition is reported as 27% (active).
`COc1ccc(N=Nc2c(-c3ccc(OC)cc3)[nH]oc2=O)cc1` was tested, and the inhibition was 25.7% (active).
In the case of `OC(c1ccccc1)c1nc(-c2cnc3ccccc3c2)cs1` (stereo unspecified), the inhibition is reported as 15.7% (active).
With `Cn1c(CC(=O)NNC(=O)c2ccccc2F)nc2ccccc21` the inhibition was 14.2% (active).
